Measured values: ChEMBL document CHEMBL1148178, “Dicranin, an antimicrobial and 15-lipoxygenase inhibitor from the moss Dicranum scoparium” (1993)

How the values were obtained:
Format in all cases: functional
Conditions in all cases: read-out: Diameter of inhibition zone
[1] = tested on: Geobacillus stearothermophilus; experiment: Antibacterial activity against Bacillus stearothermophilus NCA 1518 at 1000 ug/disk after 24 hrs by disk diffusion assay
Outline: (§1)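 Sterile 6 mm filter-paper disc bearing sample set in the centre of a Petri dish of 15 ml plate count agar. Overlaid with 3 ml soft nutrient agar (nutrient broth + 0.7% agar) seeded with 1% of a 16–18 h culture of the test strain. Read-out is the diameter of the growth-free zone around the disc.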

Staphylococcus aureus = experiment: Antibacterial activity against Staphylococcus aureus T-AQ 49/YF29 at 1000 ug/disk after 24 hrs by disk diffusion assay; outline: as §1
Enterococcus faecalis = experiment: Antibacterial activity against Streptococcus faecalis NCIB 775 at 1000 ug/disk after 24 hrs by disk diffusion assay
Outline: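 Test material loaded onto 6 mm sterile filter-paper discs. Each disc sits at the centre of a plate of 15 ml plate count agar overlaid with 3 ml soft nutrient agar (nutrient broth + 0.7% agar) carrying 1% of a 16–18 h culture. Activity is read as the diameter of the no-growth zone around the disc.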

Bacillus cereus = experiment: Antibacterial activity against Bacillus cereus NCIB 3329 at 500 ug/disk after 24 hrs by disk diffusion assay; outline: as §1
Bacillus subtilis = experiment: Antibacterial activity against Bacillus subtilis NCIB 3610 at 1000 ug/disk after 24 hrs by disk diffusion assay; outline: as §1

## CCCCCC/C=C\CCCCCCCC(=O)O [PALMITOLEIC ACID]
[1]
  zone of inhibition at 1000 µg/disc: 45 mm
Staphylococcus aureus
  zone of inhibition at 1000 µg/disc: 22 mm
Enterococcus faecalis
  zone of inhibition at 1000 µg/disc: 20 mm
Bacillus cereus
  zone of inhibition at 500 µg/disc: 14 mm
Bacillus subtilis
  zone of inhibition at 1000 µg/disc: 14 mm
